One may read the IC50 as the concentration at which inhibition is half-maximal.

SMILES strings stand for the structures. Activity calls are given as the source filed them. No cut-off for these calls is given here.

Chain of Eukaryotic translation initiation factor 2-alpha kinase 1 (Homo sapiens) (Q9BQI3 whole entry): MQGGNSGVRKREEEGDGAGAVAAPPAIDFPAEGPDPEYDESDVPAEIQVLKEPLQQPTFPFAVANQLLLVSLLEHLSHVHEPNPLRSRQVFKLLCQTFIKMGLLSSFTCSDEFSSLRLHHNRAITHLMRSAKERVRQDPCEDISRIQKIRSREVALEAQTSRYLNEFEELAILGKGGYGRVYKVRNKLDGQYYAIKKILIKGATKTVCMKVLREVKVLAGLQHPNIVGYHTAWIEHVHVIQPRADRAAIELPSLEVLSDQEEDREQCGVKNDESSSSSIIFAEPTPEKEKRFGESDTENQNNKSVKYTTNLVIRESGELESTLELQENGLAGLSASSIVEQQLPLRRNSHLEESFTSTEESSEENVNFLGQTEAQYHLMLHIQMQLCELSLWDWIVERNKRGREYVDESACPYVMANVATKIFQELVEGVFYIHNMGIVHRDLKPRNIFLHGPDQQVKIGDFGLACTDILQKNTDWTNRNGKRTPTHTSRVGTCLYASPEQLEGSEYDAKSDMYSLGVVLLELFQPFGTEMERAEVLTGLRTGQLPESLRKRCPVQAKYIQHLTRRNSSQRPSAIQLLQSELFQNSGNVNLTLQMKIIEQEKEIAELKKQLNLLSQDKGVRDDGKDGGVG

System in the first data set: not listed separately
Kind of data set: Ratio of IC50 for human CRL2813 cells after 3 days by SRB assay in presence of HRI-targeting siRNA to IC50 for human CRL2813 cells after 3 days by SRB assay in presence of non-targeting siRNA. The format is functional.
Conditions: not given
The essentials: (§1)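 CRL-2813 cells transiently transfected (Lipofectamine 2000) with HRI-targeting or non-targeting siRNA, then treated with compound dose range; proliferation by SRB after 3 days. IC50 calculated per siRNA condition; ratio is HRI-siRNA over non-targeting IC50. Triplicate, three independent experiments; mean±S.E.M.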
As for `O=C(Nc1cccc(C(F)(F)F)c1)N[C@H]1CC[C@H](Oc2ccccc2F)CC1`, the “Ratio IC50” value was 7.

Consider `O=C(Nc1cccc(C(F)(F)F)c1)N[C@H]1CC[C@H](Oc2cccc(F)c2)CC1`, for which the “Ratio IC50” value turned out to be 7.

A further data set has as its target Eukaryotic translation initiation factor 2-alpha kinase 1 (Homo sapiens) (UniProt Q9BQI3). Kind of data set: Activation of HRI in human CRL2813 cells assessed as increase in CHOP protein expression at 10 uM after 6 hrs by Western blotting analysis. The format is cell-based.
Conditions: not given
Summed up:
(§2)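 CRL-2813 melanoma cells grown in serum-containing medium without antibiotics to 70% confluence, treated 6 h (10 μM for CHOP/cyclin D1), lysed in M-PER on ice 30 min, protein by BCA. Equal protein on SDS-PAGE, probed with anti-pS51-eIF2α rabbit mAb, anti-total eIF2α mouse mAb, anti-CHOP, anti-cyclin D1, anti-actin. Three independent experiments.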
In general terms: In western blotting, separated proteins are transferred to a membrane and probed.
For the compound `O=C(Nc1ccc(OC(F)(F)F)cc1)N[C@H]1CC[C@H](Oc2ccc(F)cc2)CC1`, the result was Active.

Turning to `O=C(Nc1ccc(C(F)(F)F)cc1)N[C@H]1CC[C@H](Oc2ccc(F)cc2)CC1`, the outcome was Active.

The next data set shares this target. The experiment in a line: Activation of HRI in human CRL-2813-pBISA-DL(ATF-4) reporter cells assessed as concentration required to obtain F-luciferase expression/R-luciferase expression ratio 3.
Conditions: not given
Summed up:
(§3)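 Stably transfected CRL-2813-pBISA-DL(ATF-4) reporter cells treated with compounds in dose-response; firefly and renilla luciferases read by dual glow luciferase kit. Activity = firefly/renilla (F/R) ratio normalized to DMSO-treated wells (set at 1). Triplicate points fitted to logistic sigmoidal model by nonlinear least squares; C3X = concentration giving F/R = 3, Emax = maximal F/R.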
As to `O=C(Nc1cccc(C(F)(F)F)c1)N[C@H]1CC[C@H](Oc2ccccc2F)CC1`, the Activity was determined as 3.2 µM.

Consider `O=C(Nc1cccc(C(F)(F)F)c1)N[C@H]1CC[C@H](Oc2cccc(F)c2)CC1`, for which the Activity came out at 2.6 µM.

For `O=C(Nc1ccc(OC(F)(F)F)cc1)N[C@H]1CC[C@H](Oc2ccc(F)cc2)CC1`, the Activity amounted to 0.7 µM.

As to `O=C(Nc1ccc(C(F)(F)F)cc1)N[C@H]1CC[C@H](Oc2ccc(F)cc2)CC1`, the Activity stood at 1.6 µM.

A further data set shares this target. Kind of data set: Activation of HRI in human CRL-2813-pBISA-DL(ATF-4) reporter cells assessed as eIF2alpha phosphorylation after 8 to 32 hrs by dual-luciferase reporter gene assay.
Conditions: not given
Summed up: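 Reporter CRL-2813-pBISA-DL(ATF-4) cells incubated with compounds for 8, 16 or 32 h. Firefly/renilla luciferase ratio measured by dual luciferase assay and normalized to vehicle-treated cells.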
(In general: A reporter such as luciferase makes a cellular process visible.)
As for `O=C(Nc1cccc(C(F)(F)F)c1)N[C@H]1CC[C@H](Oc2ccccc2F)CC1`, the result was Active.

Regarding `O=C(Nc1cccc(C(F)(F)F)c1)N[C@H]1CC[C@H](Oc2cccc(F)c2)CC1`, the outcome was Active.

System in a further data set: not listed separately
The experiment in a line: Selectivity ratio of IC50 for mouse NIH/3T3 cells to IC50 for human CRL2813 cells. Format: ADME, cell-based. The conditions noted are these: NIH/3T3 cells and CRL2813 cells, read-out: Ratio IC50.
For `O=C(Nc1ccc(OC(F)(F)F)cc1)N[C@H]1CC[C@H](Oc2ccc(F)cc2)CC1`, the selectivity ratio amounted to 5.

Another data set has as its system NIH3T3. The experiment in a line: Cytotoxicity against mouse NIH/3T3 cells after 5 days by SRB assay. Conditions: NIH3T3, 120 h. The format is cell-based. The essentials:
(§4)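 CRL-2813 melanoma or NIH/3T3 fibroblasts seeded in 96-well plates, exposed 5 days to 0.5–20 μM compound; fixed in cold 10% TCA, bound sulforhodamine B measured. % growth = 100×(T−T0)/(C−T0). IC50 derived; triplicate, three independent experiments.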
For the compound `O=C(Nc1ccc(OC(F)(F)F)cc1)N[C@H]1CC[C@H](Oc2ccc(F)cc2)CC1`, the IC50 was 13.6 µM.

The next data set has as its target Eukaryotic translation initiation factor 2-alpha kinase 1 (Homo sapiens) (UniProt Q9BQI3). Kind of data set: Activation of HRI in human CRL-2813-pBISA-DL(ATF-4) reporter cells assessed as reduction of ternary complex at 30 uM by dual-luciferase reporter gene assay relative to control.
Conditions: not given
The essentials: as §3
`O=C(Nc1cccc(C(F)(F)F)c1)N[C@H]1CC[C@H](Oc2ccccc2F)CC1`: the Ratio came to 7.98.

In the case of `O=C(Nc1cccc(C(F)(F)F)c1)N[C@H]1CC[C@H](Oc2cccc(F)c2)CC1`, the Ratio turned out to be 7.23.

As for `O=C(Nc1ccc(OC(F)(F)F)cc1)N[C@H]1CC[C@H](Oc2ccc(F)cc2)CC1`, the Ratio turned out to be 15.3.

Take `O=C(Nc1ccc(C(F)(F)F)cc1)N[C@H]1CC[C@H](Oc2ccc(F)cc2)CC1`: the Ratio came out at 14.

System in a further data set: not listed separately
The experiment in a line: Antiproliferative activity against human CRL2813 cells after 3 days by SRB assay in presence of non-targeting siRNA. Format: functional, cell-based. Conditions: CRL2813, 72 h. Summed up:
as §1
Take `O=C(Nc1cccc(C(F)(F)F)c1)N[C@H]1CC[C@H](Oc2ccccc2F)CC1`: the IC50 turned out to be 2.8 µM.

In the case of `O=C(Nc1cccc(C(F)(F)F)c1)N[C@H]1CC[C@H](Oc2cccc(F)c2)CC1`, the IC50 was 4.3 µM.

A further data set deals with MCF7. Kind of data set: Antiproliferative activity against human MCF7 cells after 5 days by SRB assay in presence of HRI-targeting siRNA. The conditions noted are these: MCF7, 120 h. Format: functional, cell-based.
Regarding `O=C(Nc1ccc(OC(F)(F)F)cc1)N[C@H]1CC[C@H](Oc2ccc(F)cc2)CC1`, the half-maximal inhibitory concentration (IC50) is 30 µM.

On to `O=C(Nc1ccc(C(F)(F)F)cc1)N[C@H]1CC[C@H](Oc2ccc(F)cc2)CC1`, for which the IC50 worked out at 29.5 µM.

System in the next data set: not listed separately
The experiment in a line: Antiproliferative activity against human CRL2813 cells after 3 days by SRB assay in presence of HRI-targeting siRNA. Conditions: CRL2813, 72 h. The format is functional, cell-based. Summed up:
as §1
Background: Sulforhodamine B stains cellular protein and so reports cell mass.
For the compound `O=C(Nc1cccc(C(F)(F)F)c1)N[C@H]1CC[C@H](Oc2ccccc2F)CC1`, the IC50 came out at 21.9 µM.

On to `O=C(Nc1cccc(C(F)(F)F)c1)N[C@H]1CC[C@H](Oc2cccc(F)c2)CC1`, for which the IC50 came out at 29.9 µM.

The next data set concerns the target Eukaryotic translation initiation factor 2-alpha kinase 1 (Homo sapiens) (UniProt Q9BQI3). Kind of data set: Activation of HRI in human CRL2813 cells assessed as reduction in cyclin D1 mRNA expression at 7.5 to 15 uM after 6 hrs by RT-PCR analysis. Format: cell-based.
Conditions: not given
The essentials: (§5)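 CRL-2813 cells incubated with 7.5 or 15 μM compound for 6 h; CHOP and cyclin D1 mRNA measured by real-time PCR. Each run in triplicate, mean of three independent experiments ±S.E.M.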
Regarding `O=C(Nc1ccc(OC(F)(F)F)cc1)N[C@H]1CC[C@H](Oc2ccc(F)cc2)CC1`, the outcome was Active.

Take `O=C(Nc1ccc(C(F)(F)F)cc1)N[C@H]1CC[C@H](Oc2ccc(F)cc2)CC1`: the result was Active.

A further data set has the same target. Kind of data set: Activation of HRI in human CRL2813 cells assessed as increase in CHOP mRNA expression at 7.5 to 15 uM after 6 hrs by RT-PCR analysis.
Conditions: not given
The format is cell-based. Summed up:
as §5
Take `O=C(Nc1ccc(OC(F)(F)F)cc1)N[C@H]1CC[C@H](Oc2ccc(F)cc2)CC1`: the result was Active.

With `O=C(Nc1ccc(C(F)(F)F)cc1)N[C@H]1CC[C@H](Oc2ccc(F)cc2)CC1`, the result was Active.

System in the next data set: not listed separately
Kind of data set: Antiproliferative activity against human CRL2813 cells after 5 days by SRB assay in presence of HRI-targeting siRNA. The format is functional, cell-based. Conditions: CRL2813, 120 h.
Consider `O=C(Nc1ccc(OC(F)(F)F)cc1)N[C@H]1CC[C@H](Oc2ccc(F)cc2)CC1`, for which the 50% inhibitory concentration (IC50) is 7.4 µM.

With `O=C(Nc1ccc(C(F)(F)F)cc1)N[C@H]1CC[C@H](Oc2ccc(F)cc2)CC1`, the IC50 came out at 6.5 µM.

System in another data set: not listed separately
Kind of data set: Cytotoxicity against human CRL2813 cells after 5 days by SRB assay. The format is functional, cell-based. Conditions: CRL2813, 120 h. The essentials:
as §4
Consider `O=C(Nc1cccc(C(F)(F)F)c1)N[C@H]1CC[C@H](Oc2ccccc2F)CC1`, for which half-maximal inhibition (IC50) was put at 2.45 µM.

As for `O=C(Nc1cccc(C(F)(F)F)c1)N[C@H]1CC[C@H](Oc2cccc(F)c2)CC1`, inhibition was half-maximal at 2.4 µM (IC50).

Regarding `O=C(Nc1ccc(OC(F)(F)F)cc1)N[C@H]1CC[C@H](Oc2ccc(F)cc2)CC1`, the 50% inhibitory concentration (IC50) stood at 2.7 µM.

Consider `O=C(Nc1ccc(C(F)(F)F)cc1)N[C@H]1CC[C@H](Oc2ccc(F)cc2)CC1`, for which it took 2.8 µM to reach half-maximal inhibition (IC50).

A further data set has as its target Eukaryotic translation initiation factor 2-alpha kinase 1 (Homo sapiens) (UniProt Q9BQI3). Kind of data set: Activation of HRI in human CRL-2813-pBISA-DL(ATF-4) reporter cells assessed as eIF2alpha phosphorylation after 10 hrs by dual-luciferase reporter gene assay in presence of siRNA relative to control.
Conditions: not given
Summed up: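 CRL-2813-pBISA-DL(ATF-4) reporter cells transiently transfected (Lipofectamine 2000) with HRI-targeting or non-targeting siRNA for 48 h, then treated with compounds or DMSO for 10 h. Firefly/renilla ratio by dual luciferase assay, normalized to vehicle. Triplicate, three independent experiments; mean±S.E.M.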
For the compound `O=C(Nc1ccc(OC(F)(F)F)cc1)N[C@H]1CC[C@H](Oc2ccc(F)cc2)CC1`, the outcome was inactive.

`O=C(Nc1ccc(C(F)(F)F)cc1)N[C@H]1CC[C@H](Oc2ccc(F)cc2)CC1`: the outcome was inactive.

Another data set shares this target. The experiment in a line: Activation of HRI in human CRL2813 cells assessed as reduction in cyclin D1 protein expression at 10 uM after 6 hrs by Western blotting analysis. The format is cell-based.
Conditions: not given
Summed up:
as §2
Take `O=C(Nc1ccc(OC(F)(F)F)cc1)N[C@H]1CC[C@H](Oc2ccc(F)cc2)CC1`: the outcome was Active.

For `O=C(Nc1ccc(C(F)(F)F)cc1)N[C@H]1CC[C@H](Oc2ccc(F)cc2)CC1`, the result was Active.

System in the next data set: not listed separately
The experiment in a line: Antiproliferative activity against human CRL2813 cells after 5 days by SRB assay in presence of non-targeting siRNA. The format is functional, cell-based. Conditions: CRL2813, 120 h.
On to `O=C(Nc1ccc(OC(F)(F)F)cc1)N[C@H]1CC[C@H](Oc2ccc(F)cc2)CC1`, for which the half-maximal inhibitory concentration (IC50) amounted to 3.3 µM.

On to `O=C(Nc1ccc(C(F)(F)F)cc1)N[C@H]1CC[C@H](Oc2ccc(F)cc2)CC1`, for which the half-inhibitory concentration (IC50) was determined as 3.1 µM.

Another data set concerns the target Eukaryotic translation initiation factor 2-alpha kinase 1 (Homo sapiens) (UniProt Q9BQI3). The experiment in a line: Activation of HRI in human CRL2813 cells assessed as eIF2alpha phosphorylation after 6 hrs by Western blotting analysis. The format is cell-based.
Conditions: not given
Summed up: as §2
Turning to `O=C(Nc1ccc(OC(F)(F)F)cc1)N[C@H]1CC[C@H](Oc2ccc(F)cc2)CC1`, the result was Active.

Regarding `O=C(Nc1ccc(C(F)(F)F)cc1)N[C@H]1CC[C@H](Oc2ccc(F)cc2)CC1`, the result was Active.

The subject of a further data set is MCF7. The experiment in a line: Antiproliferative activity against human MCF7 cells after 5 days by SRB assay in presence of non-targeting siRNA. The format is functional, cell-based. The conditions noted are these: MCF7, 120 h.
As to `O=C(Nc1ccc(OC(F)(F)F)cc1)N[C@H]1CC[C@H](Oc2ccc(F)cc2)CC1`, the IC50 was 9.2 µM.

As to `O=C(Nc1ccc(C(F)(F)F)cc1)N[C@H]1CC[C@H](Oc2ccc(F)cc2)CC1`, the half-inhibitory concentration (IC50) is 8.4 µM.

System in another data set: not listed separately
The experiment in a line: Ratio of IC50 for human CRL2813 cells after 3 days by SRB assay in presence of HRI-targeting siRNA to IC50 for human CRL2813 cells after 3 days by SRB assay in presence of non-targeting siRNA.
Conditions: not given
With `O=C(Nc1ccc(OC(F)(F)F)cc1)N[C@H]1CC[C@H](Oc2ccc(F)cc2)CC1`, the “Ratio IC50” value was 1.7.

`O=C(Nc1ccc(C(F)(F)F)cc1)N[C@H]1CC[C@H](Oc2ccc(F)cc2)CC1`: the “Ratio IC50” value is reported as 1.7.
